Rad51 HR inh: Rad51 (human) homologous recombination inhibition; inhibition, % at 10 µM; 200,000 compounds, 0.085% hits; hRad51 DNA strand exchange, fluorescence dequenching;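 active = inhibition above 40% at the single screening dose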;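 also: 0% = DMSO control wells and 100% = blanks with heterologous ssDNA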
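Material: hRad51 filaments on single-stranded DNA; Reagent: Donor/quencher-labelled 47-bp dsDNA substrate; Compound: 10 µM final, single point; Schedule: 37 °C 15-min filament assembly, 30-min compound preincubation, 15-min exchange; Technique: FRET fluorescence, excitation 485 nm, emission 520 nm; Benchmarks: control wells and blank wells on each plate.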
L major viab: reduces viability of Leishmania major promastigotes; resazurin fluorescence viability; inhibition, % at 10 µM; 200,000 compounds, 9% hits; AID 1063;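 also: promastigotes grown with compound for 44 hours at 28 °C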
Wee1 degr inh: inhibitors of human Wee1 degradation; HeLa Luc-Wee1K328M stability, luciferase luminescence; 100% = proteasome inhibitor MG132 effect; AID 1321; P30291; 220,000 compounds, 1.2% hits; reporter increase, % at 5 µM;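 active = activation above the mean of all tested compounds plus 3 SD, set per screening run, cut at about 8.8% in these data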;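 also: cells exposed to compound for 20 h before luminescence read; 0% = DMSO alone and 100% = MG132 at 30 µM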
Target sequence (P30291 whole entry K328M): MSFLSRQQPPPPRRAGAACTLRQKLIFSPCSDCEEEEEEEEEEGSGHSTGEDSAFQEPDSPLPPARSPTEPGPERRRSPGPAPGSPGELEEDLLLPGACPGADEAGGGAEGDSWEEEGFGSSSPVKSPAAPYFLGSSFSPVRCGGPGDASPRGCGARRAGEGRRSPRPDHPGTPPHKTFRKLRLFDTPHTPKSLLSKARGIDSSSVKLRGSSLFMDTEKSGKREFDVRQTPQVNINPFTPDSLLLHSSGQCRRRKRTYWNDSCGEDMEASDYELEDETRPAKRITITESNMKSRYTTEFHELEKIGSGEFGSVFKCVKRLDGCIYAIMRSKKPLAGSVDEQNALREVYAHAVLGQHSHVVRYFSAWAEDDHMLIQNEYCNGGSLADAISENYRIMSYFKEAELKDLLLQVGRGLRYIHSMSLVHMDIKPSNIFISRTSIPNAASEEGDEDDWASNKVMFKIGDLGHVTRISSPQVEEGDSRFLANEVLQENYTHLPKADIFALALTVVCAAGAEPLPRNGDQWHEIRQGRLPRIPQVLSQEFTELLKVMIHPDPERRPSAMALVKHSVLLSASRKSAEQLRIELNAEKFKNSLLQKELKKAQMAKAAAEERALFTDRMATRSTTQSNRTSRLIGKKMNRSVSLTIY
Arbovirus inh: arbovirus infection inhibition. arbovirus infection cell-based antiviral screen. inhibition, % at 10 µM. 200,000 compounds, 0.37% hits; in the data active = inhibition above about 30%
PKD1 kinase inh: inhibitors of human PKD1 kinase; Q15139; 200,000 compounds, 0.056% hits; PKD1 kinase fluorescence polarization assay; inhibition, % (concentration not given with the values)
CHOP inh: CHOP inhibition in unfolded protein response; CHO-K1 CHOP-promoter luciferase, tunicamycin-induced, 15-18 h; inhibition, % at 10 µM; 220,000 compounds, 3.8% hits;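 active = compounds that reduced the stress-induced luciferase reporter signal by more than about 70% of percent inhibition, limit read from the data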;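 also: 0% = tunicamycin plus vehicle and 100% = wells without tunicamycin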
CHOP confirm: confirmation of CHOP induction inhibitors. 2,100 compounds, 45% hits. shares compounds with CHOP inh. inhibition, % at 10 µM. CHO-CHOP promoter luciferase reporter, tunicamycin-induced, luminescence;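 active = mean of three repeat readings of reporter signal inhibition above a set limit, cut at about 70% in these data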;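 also: 0% = tunicamycin plus vehicle and 100% = wells lacking tunicamycin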
* = called active by the depositor; · = not tested or not shown. Most compounds without a hit are left out; they make up all but 12% or so of the library. Rule as the data show it, unless noted: active = inhibition above about 50%; inactive = the rest.

SMILES | Rad51 HR inh | L major viab | Wee1 degr inh | Arbovirus inh | PKD1 kinase inh | CHOP inh | CHOP confirm
Cn1cc(CNCc2ccc(OC(F)(F)F)cc2)c(-c2ccc3c(c2)OCCO3)n1 | 4.9 | 26.9 | -2.9 | -9.5 | -4.4 | 61.0 | ·
COc1cc(C[C@@H](CO)[C@H](CO)Cc2ccc(O)c(OC)c2)ccc1O | -5.9 | · | · | · | · | · | ·
Cc1cc(C2=NNC(=NC3CCCCC3)SC2)c(C)n1-c1c(C)n(C)n(-c2ccccc2)c1=O | -0.4 | 42.7 | 0.8 | 9.8 | -0.8 | 41.9 | ·
NC(N)=Nc1nc2ccc(Cl)cc2c(=O)[nH]1 | -7.5 | 18.7 | 2.2 | 5.8 | 2.7 | -3.1 | ·
Cc1ccc(NC(=O)NNS(=O)(=O)c2ccc(Br)cc2)cc1 | -5.2 | -5.8 | 0.0 | -1.2 | -5.5 | 24.4 | ·
Cc1cc2ncn(-c3ncnc4sc5c(c34)CCC(C)C5)c2cc1C (stereo unspecified) | · | 0.8 | 2.1 | 10.6 | -0.2 | 96.5* | 14.5
NC(=O)N/N=C/c1ccc(-c2cccc(C(F)(F)F)c2)o1 | -5.8 | -2.4 | -1.1 | 6.9 | -1.8 | 36.5 | ·
CCSc1nc2ccccc2n1C(=O)/C=C\c1ccc(OC)c(OC)c1 | -14.3 | 89.7* | -3.1 | -29.0 | 6.4 | 110.3* | 111.4*
O=C(CNC(=S)N(Cc1ccccc1)Cc1cccnc1)NCCN1CCOCC1 | 1.9 | -6.1 | -0.2 | 12.9 | -0.8 | -16.3 | ·
CC(C)(C)c1ccc(C(=O)NNC(=O)c2cccc(Br)c2)cc1 | -4.3 | -6.8 | 0.0 | -5.7 | -3.3 | 101.8* | 94.0*
NCC1OC(O[C@@H]2[C@H](O)C(OC3C(O)C(N)CC(N)C3OC3OC(CO)C(O)C(O)C3N)O[C@@H]2CO)C(N)C(O)C1O (stereo partly specified) | · | · | · | · | · | -3.5 | ·
COc1ccc(/C(=N/O)C(C)(C)NO)cc1 | -6.8 | -1.0 | 0.8 | 4.2 | -0.8 | 99.5* | -4.3
O=Cc1cccc(OC(=O)c2ccc(Cl)cc2Cl)c1 | 1.3 | -0.2 | 1.1 | -0.9 | -0.9 | 100.9* | 10.2
Cc1cccc(NC(=O)COc2cccc3c2CCN(C)C3=O)c1C | 6.6 | -5.2 | 1.1 | 6.1 | 2.8 | 8.6 | ·
CC(=O)Nc1ccc(OCC(=O)N2CCC(Cc3ccccc3)CC2)cc1 | -9.7 | 3.8 | -0.7 | -14.7 | -0.7 | 20.0 | ·
CCCCNC(=O)c1ccc(Cn2c(=S)[nH]c3c([nH]c4ccc(OC)cc43)c2=O)cc1 | -4.2 | -7.7 | 2.1 | -17.8 | -7.5 | 104.7* | 16.0
Nc1ccc(S(=O)C(F)(F)F)cc1 (stereo unspecified) | 6.3 | -5.8 | 1.0 | 19.6 | -0.2 | 1.3 | ·
Cc1ccc(NC(=O)c2c(O)c3ccccc3n(C)c2=O)nc1 | -5.9 | 70.9* | -1.9 | 33.1* | -3.0 | 97.2* | -10.2
O=[N+]([O-])c1ccc(O)c(/C=N/Nc2ccccn2)c1 | 14.9 | 88.7* | -2.4 | -22.8 | 1.5 | 105.1* | 10.9
O=C(NC(c1ccccc1)c1cc(Cl)c2cccnc2c1O)c1cccnc1 (stereo unspecified) | 5.6 | 98.0* | -1.5 | -30.2 | -1.2 | 104.5* | 103.5*
CCC(CC)C(=O)N1c2ccc(F)cc2CCC1C (stereo unspecified) | 3.1 | -2.2 | -3.0 | 2.2 | -4.3 | 52.0 | ·
O=[N+]([O-])c1cc(S(=O)(=O)C(F)(F)F)ccc1Sc1nc2ccccc2[nH]1 | 4.4 | 100.5* | -0.5 | -33.3 | -5.9 | 107.9* | 123.8*
Cc1cc(OCCn2cnc3ccccc3c2=O)cc(C(C)C)c1 | · | 3.6 | -1.0 | -2.5 | -4.4 | -17.7 | ·
CC(C)(C)c1cc(NC(=O)Nc2ccc(Cl)cc2Cl)no1 | 3.7 | · | -1.2 | · | · | 96.2* | 13.0
CC(=O)C1=C(c2ccc(Br)cc2)C(=O)c2ccccc2C1=O | · | 100.4* | -0.8 | -40.6 | 4.4 | 109.6* | 107.7*
SMILES | Rad51 HR inh | L major viab | Wee1 degr inh | Arbovirus inh | PKD1 kinase inh | CHOP inh | CHOP confirm
CCCCOC(=O)c1ccc(NC(=O)c2ccoc2C)cc1 | -0.1 | -14.6 | -0.1 | 1.1 | -1.9 | 101.0* | 46.7
COc1cc(C)ccc1S(=O)(=O)n1nc(C)cc1C | · | 2.1 | -0.1 | 1.7 | -6.4 | 0.6 | ·
C=C1CCN([C@@H](CC(C)C)C(=O)Nc2nc3ccc(Cl)cc3s2)S(=O)(=O)c2ccccc21 | -4.2 | · | · | · | · | · | ·
C=CCn1c(COc2ccccc2)nnc1SC(C)C(=O)N/N=C/c1cc(Cl)ccc1O (stereo unspecified) | -12.8 | 97.6* | 1.0 | -34.8 | -6.1 | 96.6* | 128.4*
C[C@H](NC(=O)/C(C#N)=C/c1ccc(O)c(O)c1)c1ccccc1 | · | · | · | · | · | 6.8 | ·
O=C(CSc1nc(C2CC2)nc2c1cnn2-c1ccccc1)Nc1c[nH]c(=O)[nH]c1=O | -12.7 | 12.0 | -2.1 | 10.1 | -3.5 | 96.4* | 48.4
CCn1ncc(N(C)N)c(Cl)c1=O | 12.4 | -7.1 | -2.1 | -1.6 | -5.7 | 30.5 | ·
COc1ccc(C(=O)c2c(C(F)(F)F)oc3c2C(=O)c2ccccc2C3=O)cc1 | 10.3 | 99.8* | -1.5 | -44.7 | -1.4 | 105.7* | 117.4*
O=C(NCC1CCCO1)c1cccc(S(=O)(=O)NCc2ccccc2)c1 (stereo unspecified) | -1.9 | 0.0 | 4.5 | 1.8 | -4.4 | 19.9 | ·
Cc1ccc2[nH]c(=O)cc(C(=O)OC(C)C)c2c1 | -1.6 | 4.3 | 0.1 | -5.0 | -1.3 | 5.5 | ·
CCOc1cc(/C=N/O)ccc1OCC(=O)Nc1cccc(C)c1 | · | 27.2 | 2.2 | 3.8 | -4.1 | 29.1 | ·
CCOc1ccc(NC(=O)CNC(=O)c2cccs2)cc1 | -29.7 | -3.4 | 7.4 | 1.7 | -2.5 | -12.3 | ·
N#Cc1cnn(-c2ccccc2)c1NC(=O)CN1CCN(c2ccccc2)CC1 | 12.2 | · | 3.3 | · | · | 4.2 | ·
C=CCNC(=O)C1CC1(c1ccccc1)c1ccccc1 (stereo unspecified) | · | -1.5 | -2.8 | 4.3 | 6.0 | -9.6 | ·
COc1ccc(-n2cccc2/C=C2\C(=N)N3N=C(c4ccco4)SC3=NC2=O)cc1 | -20.9 | 10.4 | 0.9 | 39.3* | -1.9 | 102.4* | 1.5
CC(=O)Nc1ccc(NS(=O)(=O)c2c(Cl)cccc2Cl)cc1 | 0.9 | · | 4.6 | · | · | -5.8 | ·
Clc1ccc(CNc2ccc(CNc3ncn[nH]3)cc2)cc1 | · | 5.7 | -2.0 | -14.8 | -2.5 | -24.4 | ·
Cc1ccc(C(=O)N2CCCCC2C(=O)O)o1 (stereo unspecified) | 6.3 | -3.3 | -1.0 | 1.7 | 3.3 | -4.2 | ·
CCCN1C=CC(=C2C(=O)c3ccccc3C2=O)C=C1 | 2.9 | 10.8 | -4.0 | -11.0 | 1.9 | 103.2* | 125.5*

High-throughput results as filed in PubChem BioAssay.
